“Also recorded” adds a separate entry of the source.
Assays:
[1] = Stability in simulated gastric fluid; format: in vitro ADME
How it was run: (§1)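 Test compound at 1 μM final was incubated at 37 °C in CD-1 mouse plasma, or in simulated gastric or intestinal fluid made per the USP National Formulary. Samples were taken at 0, 5, 15, 30, 60, 120 and 240 min and quenched with 3 volumes of acetonitrile/1% formic acid, then centrifuged. Prodrug and released parent were measured by HPLC-UV (Fmoc-Cl derivatization, 254 nm) and/or LC-MS/MS (MRM), and t1/2 was calculated.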

[2] = Stability in simulated intestinal fluid; format: in vitro ADME; conditions: SIF, 1 μM, 37 °C
How it was run: as §1

[3] = Stability in mouse plasma; format: in vitro ADME; conditions: mouse plasma (CD-1), 1 μM, 37 °C
How it was run: as §1

[4] = Stability in mouse brain homogenate; format: in vitro ADME; conditions: 1 μM, 37 °C
[5] = Stability in mouse liver homogenate; format: in vitro ADME; conditions: for Half-life, tissue homogenate liver: mouse liver homogenate, 1 μM, 37 °C
[6] = Conversion of prodrugs into ψ-GSH in brain homogenate; format: in vitro ADME, mouse; conditions: freshly prepared brain homogenates containing proteinase inhibitors
[7] = Conversion of prodrugs into ψ-GSH in liver homogenate; format: in vitro ADME, mouse; conditions: liver homogenates
[8] = tested on: i.c.v. Aβ1–42-injected C57BL/6 mice; assay: Spontaneous alternation T-maze in i.c.v. Aβ1–42-injected mice; format: in vivo, mouse; conditions: for T-maze alternation rate: mouse, in vivo, po, 250 mg/kg
GFAP and Iba1 staining = format: in vivo, mouse; conditions: i.c.v. Aβ-injected mice, 250 mg/kg oral
brain GSH = assay: Quantitation of GSH in brain of i.c.v. Aβ-injected mice; format: in vivo, mouse; conditions: 250 mg/kg oral
[9] = tested on: glyoxalase enzyme pathway (AGE content); assay: Brain advanced glycation endproducts; format: in vivo, mouse; conditions: i.c.v. Aβ-injected mice, 250 mg/kg oral
[10] = tested on: glyoxalase pathway (D-lactate); assay: Brain D-lactate measurement; format: in vivo, mouse; conditions: wild type C57BL/6 mice, 500 mg/kg oral, multiple time points
[11] = Brain and plasma distribution study in CD-1 mice; format: in vivo, mouse; conditions: CD1 mice

conversion into / release of ψ-GSH in brain homogenate [6] | conversion into / release of ψ-GSH in liver homogenate [7] | Compound | Half-life, plasma [3] | Half-life, tissue homogenate liver [5] | T-maze alternation rate [8] | Iba1 staining in dorsal hippocampus (GFAP and Iba1 staining) | brain reduced GSH compared to the Aβ-only group (brain GSH) | brain total AGE content versus Aβ1–42 group [9] | further results
detected | detected | N-Ethyloxycarbonyl-γ-L-Glz[-L-Cys(SCOOEt)-Gly-OH]-OH [prodrug 7] | 113.6 h | 1.30 h | effective in improving the alternation behavior | significantly reduced | significantly increased | significantly reduced | Half-life, GI tract gastric phase ([1]; SGF, 1 μM, 37 °C): 17.96 h; Half-life, GI tract intestinal phase [2]: 24.24 h; Half-life, tissue homogenate brain [4]: 9.79 h; T-maze repetitive arm entries ([8]; oral treatment, 250 mg/kg once a day, Aβ-only 3.22 ± 0.27): 1.00 ± 0.31; GFAP staining in dorsal hippocampus (GFAP and Iba1 staining): significant reduction; astrocytic and microglial reactivity (GFAP, Iba1) in dentate gyrus (GFAP and Iba1 staining): Mitigation; brain D-lactate release [10]: immediate spike
relatively higher and sustained release | relatively higher and sustained release | CCOC(=O)SC[C@H](NC(=O)NC[C@H](N)C(=O)OC1CCCC1)C(=O)NCC(=O)OC1CCCC1 [prodrug 6, NH2-γ-L-Glz[-L-Cys(SCOOEt)-Gly-OcPe]-OcPe] |  |  |  |  |  |  | major metabolite in liver homogenate incubates ([5]; liver homogenate): thiocarbonate cleavage product
 |  | NH2-γ-L-Glz[-L-Thz-Gly-OH]-OH [prodrug 4] | 30.64 h | 115.5 h |  |  |  |  | 
 |  | CC(=O)SC[C@H](NC(=O)NC[C@H](N)C(=O)O)C(=O)NCC(=O)O [prodrug 1, NH2-γ-L-Glz[-L-Cys(SAc)-Gly-OH]-OH] |  |  |  |  |  |  | half-life at 1 μM ([1]; simulated gastric fluid (SGF)): ~24 h

Compound | conversion into / release of ψ-GSH in brain homogenate [6] | conversion into / release of ψ-GSH in liver homogenate [7] | Half-life, plasma [3] | Half-life, tissue homogenate liver [5] | T-maze alternation rate [8] | Iba1 staining in dorsal hippocampus (GFAP and Iba1 staining) | brain reduced GSH compared to the Aβ-only group (brain GSH) | brain total AGE content versus Aβ1–42 group [9] | further results
Cl.N[C@@H](CNC(=O)N[C@@H](CS)C(=O)NCC(=O)OC1CCCC1)C(=O)OC1CCCC1 [prodrug 5, HCl.NH2-γ-L-Glz[-L-Cys(SH)-Gly-OcPe]-OcPe] | relatively higher and sustained release; also recorded: detected | relatively higher and sustained release; also recorded: detected |  |  | effective in improving the alternation behavior | significantly reduced | significantly increased | significantly reduced | plasma Cmax versus ψ-GSH ([11]; 250 mg/kg oral, comparison ψ-GSH 500 mg/kg i.p.): increased Cmax; brain levels of ψ-GSH after prodrug administration versus ψ-GSH treatment ([11]; prodrug 250 mg/kg oral vs ψ-GSH 500 mg/kg i.p.): lower than; relative brain AUC ([11]; prodrug 250 mg/kg oral, 2-6 h): 1.22 nmol·h/mg tissue
